# Experimental data taken from ChEMBL document CHEMBL3399974, “Discovery and SAR of novel series of imidazopyrimidinones and dihydroimidazopyrimidinones as positive allosteric modulators of the metabotropic glutamate receptor 5 (mGlu5)” (Bioorg Med Chem Lett, 2015).
# Calls of active or inactive are those of the source. The calls are words filed in the database; no cut-off is given here.
# Key:
# [1] = target: Metabotropic glutamate receptor 5 (Rattus norvegicus, UniProt P31424); assay: Positive allosteric modulation at rat mGluR5 expressed in HEK293 cells by calcium mobilization assay; format: functional, cell-based
# Metabotropic glutamate receptor 5, sequence (P31424 whole entry): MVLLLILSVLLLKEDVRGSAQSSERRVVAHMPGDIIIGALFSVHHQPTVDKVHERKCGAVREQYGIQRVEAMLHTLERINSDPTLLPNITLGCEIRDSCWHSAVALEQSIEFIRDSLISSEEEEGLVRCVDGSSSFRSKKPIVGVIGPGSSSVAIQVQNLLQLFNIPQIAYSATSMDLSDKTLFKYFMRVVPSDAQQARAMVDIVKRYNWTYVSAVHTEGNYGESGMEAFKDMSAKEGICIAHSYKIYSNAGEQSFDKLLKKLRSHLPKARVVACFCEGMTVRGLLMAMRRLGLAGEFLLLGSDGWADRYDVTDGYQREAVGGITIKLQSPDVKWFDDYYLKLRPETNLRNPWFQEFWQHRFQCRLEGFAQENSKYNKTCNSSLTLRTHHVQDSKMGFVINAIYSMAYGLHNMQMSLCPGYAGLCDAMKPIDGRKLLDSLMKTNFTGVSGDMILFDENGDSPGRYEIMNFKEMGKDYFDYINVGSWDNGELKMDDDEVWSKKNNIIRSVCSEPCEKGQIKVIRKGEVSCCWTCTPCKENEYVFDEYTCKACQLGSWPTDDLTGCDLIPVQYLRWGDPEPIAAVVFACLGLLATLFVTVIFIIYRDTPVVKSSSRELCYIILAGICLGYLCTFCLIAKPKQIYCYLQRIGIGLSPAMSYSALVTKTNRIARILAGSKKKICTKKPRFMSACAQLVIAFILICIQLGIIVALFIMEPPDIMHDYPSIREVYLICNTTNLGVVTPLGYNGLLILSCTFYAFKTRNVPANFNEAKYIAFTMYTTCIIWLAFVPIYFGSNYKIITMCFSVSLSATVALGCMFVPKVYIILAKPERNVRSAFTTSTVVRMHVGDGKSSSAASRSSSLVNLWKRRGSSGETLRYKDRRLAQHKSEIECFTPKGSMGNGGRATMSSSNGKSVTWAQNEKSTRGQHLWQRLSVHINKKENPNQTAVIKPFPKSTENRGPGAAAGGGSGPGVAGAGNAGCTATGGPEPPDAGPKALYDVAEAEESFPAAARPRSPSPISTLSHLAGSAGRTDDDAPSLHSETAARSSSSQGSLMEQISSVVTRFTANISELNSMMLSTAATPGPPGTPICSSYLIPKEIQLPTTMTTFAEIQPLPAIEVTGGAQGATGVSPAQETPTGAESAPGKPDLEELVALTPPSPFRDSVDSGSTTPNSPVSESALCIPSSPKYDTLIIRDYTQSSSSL
# Outline: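 HEK293 cells stably expressing rat mGlu5 were run in a 'triple add' calcium mobilization assay that detects agonism, PAM and NAM activity together. Response amplitude was expressed as % of the maximal response to 100 µM glutamate. Values are the mean of three or more independent determinations.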
# [2] = target: Metabotropic glutamate receptor 5 (Rattus norvegicus) (UniProt P31424); assay: Positive allosteric modulation at rat mGluR5 expressed in HEK293 cells assessed as amplitude of response at 30 uM by calcium mobilization assay relative to glutamate; format: functional, cell-based
# Metabotropic glutamate receptor 5 (Rattus norvegicus), sequence (P31424 21-1203 limits assumed): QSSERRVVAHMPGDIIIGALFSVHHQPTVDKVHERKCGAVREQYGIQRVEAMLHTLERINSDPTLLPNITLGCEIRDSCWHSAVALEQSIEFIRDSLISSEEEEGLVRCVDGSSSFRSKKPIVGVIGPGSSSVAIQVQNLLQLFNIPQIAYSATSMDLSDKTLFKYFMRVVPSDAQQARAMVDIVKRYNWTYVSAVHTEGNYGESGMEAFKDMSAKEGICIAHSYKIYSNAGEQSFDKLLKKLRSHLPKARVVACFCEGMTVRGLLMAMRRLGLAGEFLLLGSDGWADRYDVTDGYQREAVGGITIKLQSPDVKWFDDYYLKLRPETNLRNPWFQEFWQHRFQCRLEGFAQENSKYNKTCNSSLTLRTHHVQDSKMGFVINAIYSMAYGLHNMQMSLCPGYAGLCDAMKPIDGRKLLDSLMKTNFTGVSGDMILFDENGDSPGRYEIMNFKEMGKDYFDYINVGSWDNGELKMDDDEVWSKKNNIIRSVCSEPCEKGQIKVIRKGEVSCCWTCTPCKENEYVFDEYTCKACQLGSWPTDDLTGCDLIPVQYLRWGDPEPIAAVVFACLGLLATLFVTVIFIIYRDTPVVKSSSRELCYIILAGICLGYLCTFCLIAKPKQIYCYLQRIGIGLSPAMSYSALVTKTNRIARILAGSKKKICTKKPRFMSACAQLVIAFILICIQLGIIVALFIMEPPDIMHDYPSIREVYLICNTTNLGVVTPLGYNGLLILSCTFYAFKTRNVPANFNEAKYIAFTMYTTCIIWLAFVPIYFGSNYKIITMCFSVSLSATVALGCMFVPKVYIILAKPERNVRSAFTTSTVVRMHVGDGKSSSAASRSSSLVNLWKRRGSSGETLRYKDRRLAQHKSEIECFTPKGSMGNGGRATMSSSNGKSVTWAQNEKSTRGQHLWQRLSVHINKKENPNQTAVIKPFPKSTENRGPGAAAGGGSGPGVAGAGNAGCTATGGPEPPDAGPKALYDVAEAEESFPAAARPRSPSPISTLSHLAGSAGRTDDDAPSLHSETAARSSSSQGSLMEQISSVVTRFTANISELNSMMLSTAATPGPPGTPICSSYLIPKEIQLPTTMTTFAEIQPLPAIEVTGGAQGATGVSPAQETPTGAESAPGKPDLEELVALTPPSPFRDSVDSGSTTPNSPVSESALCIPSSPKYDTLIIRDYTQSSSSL
# Outline: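 HEK293 cells stably expressing rat mGlu5 were used in a calcium mobilization assay. Test compound was given at 30 µM, and response amplitude is expressed as percent of the maximal response to 100 µM glutamate. Values are the average of three or more independent determinations.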
# [3] = Drug metabolism in human liver microsomes assessed as compound metabolized at 1 uM after 15 mins; format: ADME; details: read-out: Drug metabolism
# Outline: (§1)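 Test compound at 1 µM was incubated for 15 min with liver microsomes (human for HLM, rat for RLM). Read-out was % of compound metabolized.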
# [4] = Drug metabolism in rat liver microsomes assessed as compound metabolized at 1 uM after 15 mins; format: ADME; details: read-out: Drug metabolism; outline: as §1
# [5] = Plasma protein binding in human; format: ADME, cell-free
# [6] = Plasma protein binding in rat; format: ADME, cell-free
# Cytochrome P450 2C9 = Cytochrome P450 2C9 (Homo sapiens, UniProt P11712); assay: Inhibition of human CYP2C9; format: ADME
# Outline: (§2)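 Cocktail assay in human liver microsomes using known probe substrates for the major CYP isoforms (2C9, 2D6, 3A4, 1A2). IC50 was determined for each isoform.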
# Cytochrome P450 2D6 = Cytochrome P450 2D6 (Homo sapiens, UniProt P10635); assay: Inhibition of human CYP2D6; format: ADME; outline: as §2
# Cytochrome P450 3A4 = Cytochrome P450 3A4 (Homo sapiens, UniProt P08684); assay: Inhibition of human CYP3A4; format: ADME; outline: as §2
# Cytochrome P450 3A4, sequence (P08684 whole entry): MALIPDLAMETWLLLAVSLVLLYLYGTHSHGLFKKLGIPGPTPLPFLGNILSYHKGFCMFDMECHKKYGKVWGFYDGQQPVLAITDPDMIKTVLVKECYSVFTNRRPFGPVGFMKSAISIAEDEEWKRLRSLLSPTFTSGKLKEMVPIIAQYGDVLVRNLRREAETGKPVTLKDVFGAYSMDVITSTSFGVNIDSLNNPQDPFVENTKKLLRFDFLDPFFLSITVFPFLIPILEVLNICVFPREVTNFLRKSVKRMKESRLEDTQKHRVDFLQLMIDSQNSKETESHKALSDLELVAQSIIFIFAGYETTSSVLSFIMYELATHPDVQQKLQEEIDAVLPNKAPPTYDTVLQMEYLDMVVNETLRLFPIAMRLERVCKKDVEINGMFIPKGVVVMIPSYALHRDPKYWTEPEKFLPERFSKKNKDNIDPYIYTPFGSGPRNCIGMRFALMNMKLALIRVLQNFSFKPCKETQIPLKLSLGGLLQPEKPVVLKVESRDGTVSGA
# Cytochrome P450 1A2 = target: T1, Cytochrome P450 1A2 (Homo sapiens, UniProt P05177); assay: Inhibition of human CYP1A2; format: ADME
# T1 sequence (P05177 whole entry): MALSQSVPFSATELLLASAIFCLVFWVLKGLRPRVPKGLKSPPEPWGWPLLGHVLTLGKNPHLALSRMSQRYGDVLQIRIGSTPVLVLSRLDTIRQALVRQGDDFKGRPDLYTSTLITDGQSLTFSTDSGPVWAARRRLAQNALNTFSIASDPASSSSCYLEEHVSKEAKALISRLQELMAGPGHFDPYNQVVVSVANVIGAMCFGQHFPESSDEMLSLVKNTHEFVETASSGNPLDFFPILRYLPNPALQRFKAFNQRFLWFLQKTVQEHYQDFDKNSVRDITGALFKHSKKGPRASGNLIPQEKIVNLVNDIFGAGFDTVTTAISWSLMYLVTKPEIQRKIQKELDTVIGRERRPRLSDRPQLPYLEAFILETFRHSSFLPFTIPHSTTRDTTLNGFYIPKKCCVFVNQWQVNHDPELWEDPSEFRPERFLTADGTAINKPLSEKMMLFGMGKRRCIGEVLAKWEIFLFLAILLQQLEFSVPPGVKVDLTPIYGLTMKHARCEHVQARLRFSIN
# Outline: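 Cocktail assay in human liver microsomes with known probe substrates for CYP 2C9, 2D6, 3A4 and 1A2; IC50 determined.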
# [7] = target: Metabotropic glutamate receptor 3 (Homo sapiens, UniProt Q14832); assay: Negative allosteric modulation at mGluR3 (unknown origin)
# [8] = target: Metabotropic glutamate receptor 1 (Homo sapiens, UniProt Q13255); assay: Positive allosteric modulation at mGluR1 (unknown origin)
# [9] = target: Metabotropic glutamate receptor 2 (Homo sapiens, UniProt Q14416); assay: Positive allosteric modulation at mGluR2 (unknown origin)
# [10] = target: Metabotropic glutamate receptor 4 (Homo sapiens, UniProt Q14833); assay: Positive allosteric modulation at mGluR4 (unknown origin)
# Metabotropic glutamate receptor 4, sequence (Q14833 whole entry): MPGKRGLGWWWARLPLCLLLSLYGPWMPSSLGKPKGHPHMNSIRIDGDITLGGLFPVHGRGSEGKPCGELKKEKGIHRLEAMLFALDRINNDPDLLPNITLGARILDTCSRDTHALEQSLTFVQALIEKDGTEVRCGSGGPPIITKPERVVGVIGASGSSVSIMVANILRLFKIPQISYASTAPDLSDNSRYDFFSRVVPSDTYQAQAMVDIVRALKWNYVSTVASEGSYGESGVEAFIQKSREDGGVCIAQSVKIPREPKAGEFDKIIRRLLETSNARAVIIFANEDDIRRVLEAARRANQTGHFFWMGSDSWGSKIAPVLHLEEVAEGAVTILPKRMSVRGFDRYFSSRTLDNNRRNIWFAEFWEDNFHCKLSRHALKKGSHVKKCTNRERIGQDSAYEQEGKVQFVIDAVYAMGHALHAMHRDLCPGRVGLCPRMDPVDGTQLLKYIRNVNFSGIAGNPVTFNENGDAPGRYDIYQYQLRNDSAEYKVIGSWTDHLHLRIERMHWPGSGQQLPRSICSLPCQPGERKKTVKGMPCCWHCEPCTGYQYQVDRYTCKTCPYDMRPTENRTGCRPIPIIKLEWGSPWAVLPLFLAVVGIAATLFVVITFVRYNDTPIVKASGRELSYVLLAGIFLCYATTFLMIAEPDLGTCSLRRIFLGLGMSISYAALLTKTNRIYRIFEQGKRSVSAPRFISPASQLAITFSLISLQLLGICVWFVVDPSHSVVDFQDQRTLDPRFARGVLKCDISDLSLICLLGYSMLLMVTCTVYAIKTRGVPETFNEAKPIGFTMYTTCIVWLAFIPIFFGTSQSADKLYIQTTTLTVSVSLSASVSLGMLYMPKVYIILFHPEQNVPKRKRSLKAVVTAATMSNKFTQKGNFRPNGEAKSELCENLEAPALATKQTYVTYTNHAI
# [11] = target: Metabotropic glutamate receptor 6 (Homo sapiens, UniProt O15303); assay: Positive allosteric modulation at mGluR6 (unknown origin)
# [12] = target: Metabotropic glutamate receptor 7 (Homo sapiens, UniProt Q14831); assay: Positive allosteric modulation at mGluR7 (unknown origin)
# Metabotropic glutamate receptor 7, sequence (Q14831 whole entry): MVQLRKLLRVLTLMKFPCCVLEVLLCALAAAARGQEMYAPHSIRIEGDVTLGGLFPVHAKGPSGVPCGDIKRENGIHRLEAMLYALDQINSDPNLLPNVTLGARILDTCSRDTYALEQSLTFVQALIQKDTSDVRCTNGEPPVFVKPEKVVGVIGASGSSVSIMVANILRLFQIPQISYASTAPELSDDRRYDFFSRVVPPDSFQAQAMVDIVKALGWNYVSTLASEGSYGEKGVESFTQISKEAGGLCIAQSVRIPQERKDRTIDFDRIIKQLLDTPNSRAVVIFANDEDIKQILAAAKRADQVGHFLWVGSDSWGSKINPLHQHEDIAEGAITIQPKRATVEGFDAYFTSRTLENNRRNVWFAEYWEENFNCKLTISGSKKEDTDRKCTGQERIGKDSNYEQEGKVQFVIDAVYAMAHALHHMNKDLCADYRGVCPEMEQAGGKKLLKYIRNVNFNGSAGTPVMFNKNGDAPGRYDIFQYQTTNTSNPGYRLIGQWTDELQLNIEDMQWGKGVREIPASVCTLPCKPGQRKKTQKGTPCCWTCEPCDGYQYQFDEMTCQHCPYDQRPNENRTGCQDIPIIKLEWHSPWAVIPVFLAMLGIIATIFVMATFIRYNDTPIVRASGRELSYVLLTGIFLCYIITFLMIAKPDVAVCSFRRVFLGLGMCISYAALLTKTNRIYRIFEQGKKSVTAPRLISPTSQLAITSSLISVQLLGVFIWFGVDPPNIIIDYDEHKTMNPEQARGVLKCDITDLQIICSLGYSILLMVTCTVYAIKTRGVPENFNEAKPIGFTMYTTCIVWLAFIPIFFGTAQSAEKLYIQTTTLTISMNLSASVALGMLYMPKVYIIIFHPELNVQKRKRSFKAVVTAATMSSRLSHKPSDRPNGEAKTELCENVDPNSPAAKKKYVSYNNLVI
# [13] = target: Metabotropic glutamate receptor 8 (Homo sapiens, UniProt O00222); assay: Positive allosteric modulation at mGluR8 (unknown origin)
# [14] = Terminal half-life in rat at 1 mg/kg, iv and 10 mg/kg, po; format: ADME, organism-based; details: in vivo, read-out: beta t1/2 (converted)
# Outline: (§3)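 Rat PK: compound formulated at 1 mg/mL in 20% HP-β-CD and given at 1 mg/kg IV and 10 mg/kg PO.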
# Rattus norvegicus [15] = assay: Volume of distribution at steady state in rat at 1 mg/kg, iv and 10 mg/kg, po; format: ADME, organism-based; details: in vivo; outline: as §3
# Plasma = assay: AUC in rat plasma at 1 mg/kg, iv and 10 mg/kg, po; format: ADME, organism-based; details: in vivo
# [16] = Ratio of AUC in brain to plasma of rat at 1 mg/kg, iv and 10 mg/kg, po; format: ADME, organism-based
# [17] = Fraction unbound in rat brain at 1 mg/kg, iv and 10 mg/kg, po; format: ADME, organism-based
# [18] = Cmax in rat brain at 1 mg/kg, iv and 10 mg/kg, po; format: ADME, organism-based
# Rattus norvegicus [19] = assay: Antipsychotic activity in po dosed rat assessed as reversal of amphetamine-induced hyperlocomotion; format: functional, organism-based
# Outline: (§4)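 Rats dosed orally; reversal of amphetamine-induced hyperlocomotion scored as % reversal of amphetamine effect, across an oral dose range up to 100 mg/kg; terminal unbound brain concentrations calculated at the doses tested.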
# Rattus norvegicus [20] = assay: Antipsychotic activity in rat assessed as reversal of amphetamine-induced hyperlocomotion at 3 mg/kg, po; format: functional, organism-based; design: dose 3 mg/kg; outline: as §4
# Rattus norvegicus [21] = assay: Antipsychotic activity in rat assessed as reversal of amphetamine-induced hyperlocomotion at 56.6 mg/kg, po; format: functional
# Outline: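 Rats were dosed orally and scored for reversal of amphetamine-induced hyperlocomotion, a model of antipsychotic activity. Doses tested went up to 100 mg/kg. Terminal unbound brain concentrations were calculated at the tested doses.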
# Rattus norvegicus [22] = assay: Antipsychotic activity in rat assessed as reversal of amphetamine-induced hyperlocomotion at 100 mg/kg, po; format: functional; outline: as §4
# Rattus norvegicus [23] = assay: Toxicity in rat assessed as pro-convulsive behavior up to 120 mg/kg, po by modified Irwin neurological test battery method; format: organism-based; design: dose 120 mg/kg, route oral; details: in vivo
# [24] = target: Metabotropic glutamate receptor 5 (Homo sapiens) (UniProt P41594); assay: Agonist activity at mGluR5 (unknown origin) at 30 uM
# Canis familiaris = assay: Toxicity in dog assessed as dizziness at 0.5 mg/ml, iv; format: organism-based, Canis lupus familiaris; details: in vivo
structure (smiles),measurement,setting,value
O=C1N(c2ccc(F)cc2)CCc2nc(COc3ccccc3)cn21,EC50,[1],86 nM
same,Emax,[2],70%
same,"metabolised at 0.25 h, 1 µM",[3],18%
same,"metabolised at 0.25 h, 1 µM",[4],19%
same,PPB,[5],90.3%
same,PPB,[6],88.1%
same,IC50,Cytochrome P450 2C9,> 20000 nM
same,IC50,Cytochrome P450 2D6,> 20000 nM
same,IC50,Cytochrome P450 3A4,> 20000 nM
same,IC50,Cytochrome P450 1A2,> 20000 nM
same,IC50,[7],290 nM
same,EC50,[8],> 10000 nM
same,EC50,[9],> 10000 nM
same,EC50,[10],> 10000 nM
same,EC50,[11],> 10000 nM
same,EC50,[12],> 10000 nM
same,EC50,[13],> 10000 nM
same,half-life,[14],55.8 min
same,Vdss,Rattus norvegicus [15],1.4 L/kg
same,AUC,Plasma,7.2 µM·h
same,Kp,[16],1.8
same,fraction unbound,[17],0.062
same,Cmax,[18],6.05 µM
same,Activity,Rattus norvegicus [19],Dose-dependent effect
same,Activity,Rattus norvegicus [20],Active
same,Activity,Rattus norvegicus [21],50%
same,Activity,Rattus norvegicus [22],50%
same,Activity,Rattus norvegicus [23],Toxic
same,Activity,[24],inactive
same,Activity,Canis familiaris,Toxic
Cc1nc(-n2ccc3nc(COc4ccccc4)cn3c2=O)ccc1F,EC50,[1],375 nM
same,Emax,[2],77%
same,"metabolised at 0.25 h, 1 µM",[3],8%
same,"metabolised at 0.25 h, 1 µM",[4],50%
Cc1ccc(-n2ccc3nc(COc4ccccc4)cn3c2=O)nc1,EC50,[1],2000 nM
same,Emax,[2],84%
O=c1n(CC2CC2)ccc2nc(COc3ccccc3)cn12,EC50,[1],1120 nM
same,Emax,[2],47%
Cc1cc(N2CCc3nc(COc4ccccc4)cn3C2=O)ccc1F,EC50,[1],130 nM
same,Emax,[2],91%
same,"metabolised at 0.25 h, 1 µM",[3],10%
same,"metabolised at 0.25 h, 1 µM",[4],37%
Cc1cccc(-n2ccc3nc(COc4ccccc4)cn3c2=O)n1,EC50,[1],3580 nM
same,Emax,[2],64%
Cn1ccc2nc(COc3ccccc3)cn2c1=O,EC50,[1],> 10000 nM
same,Emax,[2],67%
O=c1n(-c2ccc(F)cc2)ccc2nc(COc3cccc(F)c3)cn12,EC50,[1],230 nM
same,Emax,[2],91%
same,"metabolised at 0.25 h, 1 µM",[3],13%
same,"metabolised at 0.25 h, 1 µM",[4],28%
